Measured values: ChEMBL document CHEMBL1914438, “Synthesis and biological activity of novel N-cycloalkyl-(cycloalkylaryl)-2-[(3-R-2-oxo-2H-[1,2,4]triazino[2,3-c]quinazoline-6-yl)thio]acetamides” (2011)
Calls of active or inactive are those of the source. No cut-off for these calls is given here.

Tests used:
SNB-75 = assay: Cytotoxicity against human SNB75 cells assessed as cell growth at 10^-5 M after 48 hrs by SRB assay; format: functional; details: SNB-75, 48 h, read-out: Activity
In short: (§1)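 NCI human tumor cell line panel from nine cancer types. Each line was inoculated and preincubated 24–48 h, then exposed to a single concentration (10^-5 M) for 48 h. Growth was read by sulforhodamine B protein staining, measured spectrophotometrically. Value reported as percent growth of treated cells relative to untreated controls.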

Escherichia coli [1] = assay: Antibacterial activity against Escherichia coli at 1 to 5 mg/mL after 24 hrs by stiff-plate agar-diffusion method; format: functional, organism-based
In short: (§2)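 Agar diffusion (stiff plate) with test substances at 5 mg/mL in grooves, allowed to diffuse into nutrient agar; inoculum 10^9 c.f.u./mL; bacteria incubated 24 h at 35 °C. Read-out: inhibition zone diameter (not sensitive 11–15 mm, sensitive 16–25 mm, highly sensitive >25 mm). Vancomycin and oxacillin as standards; three repeats.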

Aspergillus niger [2] = assay: Antifungal activity against Aspergillus niger at 1 to 5 mg/mL after 48 to 72 hrs by stiff-plate agar-diffusion method; format: functional, organism-based
In short: (§3)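 Fungal plates run by stiff-plate agar diffusion, substances applied to grooves at 5 mg/mL; 10^9 c.f.u./mL cells; incubation 48–72 h at 28–30 °C. Inhibition zone diameter scored (11–15 mm not sensitive, 16–25 mm sensitive, >25 mm highly sensitive). Nystatin standard; experiments done three times.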

UO-31 = assay: Cytotoxicity against human UO31 cells assessed as cell growth at 10^-5 M after 48 hrs by SRB assay; format: functional; details: UO-31, 48 h, read-out: Activity; in short: as §1
Mycobacterium [3] = assay: Antibacterial activity against Mycobacterium luteum at 1 to 5 mg/mL after 24 hrs by stiff-plate agar-diffusion method; format: functional, organism-based; in short: as §2
EKVX = assay: Cytotoxicity against human EKVX cells assessed as cell growth at 10^-5 M after 48 hrs by SRB assay; format: functional; details: read-out: Activity
In short: (§4)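 NCI 60-cell-line one-dose primary screen: cells inoculated and preincubated 24–48 h, then test agent added at a single 10^-5 M concentration for a further 48 h. Endpoint is sulforhodamine B protein staining read spectrophotometrically. Reported as percent growth relative to untreated control cells.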

SK-MEL-5 = assay: Cytotoxicity against human SK-MEL-5 cells assessed as cell growth at 10^-5 M after 48 hrs by SRB assay; format: functional; details: SK-MEL-5, 48 h, read-out: Activity; in short: as §1
Yamadazyma tenuis [4] = assay: Antifungal activity against Candida tenuis at 1 to 5 mg/mL after 48 to 72 hrs by stiff-plate agar-diffusion method; format: functional, organism-based; in short: as §3
SF-295 = assay: Cytotoxicity against human SF295 cells assessed as cell growth at 10^-5 M after 48 hrs by SRB assay; format: functional; details: SF-295, 48 h, read-out: Activity; in short: as §1
[5] = tested on: Photobacterium leiognathi; assay: Antibacterial activity against Photobacterium leiognathi Sh1 assessed as inhibition of bacterial luminescence at 0.25 mg/mL after 10 mins by bioluminometry-based acute action test; format: functional; set-up: scale not given: the % may be the effect or the level left
In short: (§5)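 Marine P. leiognathi Sh1 (Azov Sea shrimp isolate) diluted in chloride solution to 10^5 cells/mL; compounds suspended in DMSO mixed with 1 mL bacterial suspension. Acute test: 10 min at 25 °C, then bioluminescence measured by bioluminometer as % of compound-free control. Tetracycline reference.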

CCRF-CEM = assay: Cytotoxicity against human CCRF-CEM cells assessed as cell growth at 10^-5 M after 48 hrs by SRB assay; format: functional; details: read-out: Activity; in short: as §4
[6] = tested on: Photobacterium leiognathi; assay: Antibacterial activity against Photobacterium leiognathi Sh1 at 0.1 to 0.25 ug/mL; format: functional, organism-based
UACC-257 = assay: Cytotoxicity against human UACC257 cells assessed as cell growth at 10^-5 M after 48 hrs by SRB assay; format: functional; details: UACC-257, 48 h, read-out: Activity; in short: as §1
[7] = tested on: Photobacterium leiognathi; assay: Antibacterial activity against Photobacterium leiognathi Sh1 assessed as inhibition of bacterial luminescence at 0.025 mg/mL after 10 mins by bioluminometry-based acute action test; format: functional; set-up: scale not given: the % may be the effect or the level left; in short: as §5
SK-OV-3 = assay: Cytotoxicity against human SKOV3 cells assessed as cell growth at 10^-5 M after 48 hrs by SRB assay; format: functional; details: SK-OV-3, 48 h, read-out: Activity; in short: as §1
[8] = tested on: Photobacterium leiognathi; assay: Antibacterial activity against Photobacterium leiognathi Sh1 assessed as inhibition of bacterial luminescence at 0.25 mg/mL after 10 mins by bioluminometry-based chronic action test; format: functional; set-up: scale not given: the % may be the effect or the level left
In short: (§6)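 Chronic (growth plus luminescence) test with P. leiognathi Sh1 at 10^5 cells/mL in chloride solution, compounds added in DMSO. After 10 min at 25 °C, growth medium added at 1:50 and the mix incubated 16–18 h at 30 °C. Luminescence then measured by bioluminometer as % of untreated control. Tetracycline reference.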

[9] = tested on: Photobacterium leiognathi; assay: Antibacterial activity against Photobacterium leiognathi Sh1 assessed as inhibition of bacterial luminescence at 0.1 mg/mL after 10 mins by bioluminometry-based acute action test; format: functional; set-up: scale not given: the % may be the effect or the level left; in short: as §5
SR = assay: Cytotoxicity against human SR cells assessed as cell growth at 10^-5 M after 48 hrs by SRB assay; format: functional; details: read-out: Activity; in short: as §1
K562 = assay: Cytotoxicity against human K562 cells assessed as cell growth at 10^-5 M after 48 hrs by SRB assay; format: functional; details: K562, 48 h, read-out: Activity; in short: as §4
[10] = tested on: Photobacterium leiognathi; assay: Antibacterial activity against Photobacterium leiognathi Sh1 assessed as inhibition of bacterial luminescence at 0.1 mg/mL after 10 mins by bioluminometry-based chronic action test; format: functional; set-up: scale not given: the % may be the effect or the level left; in short: as §6
A549 = assay: Cytotoxicity against human A549 cells assessed as cell growth at 10^-5 M after 48 hrs by SRB assay; format: functional; details: A549, 48 h, read-out: Activity; in short: as §4
Staphylococcus aureus [11] = assay: Antibacterial activity against Staphylococcus aureus at 1 to 5 mg/mL after 24 hrs by stiff-plate agar-diffusion method; format: functional, organism-based; in short: as §2
PC-3 = assay: Cytotoxicity against human PC3 cells assessed as cell growth at 10^-5 M after 48 hrs by SRB assay; format: functional; details: PC-3, 48 h, read-out: Activity; in short: as §1
[12] = tested on: Photobacterium leiognathi; assay: Antibacterial activity against Photobacterium leiognathi Sh1 assessed as inhibition of bacterial luminescence at 0.025 mg/mL after 10 mins by bioluminometry-based chronic action test; format: functional; set-up: scale not given: the % may be the effect or the level left; in short: as §6
CAKI-1 = assay: Cytotoxicity against human Caki1 cells assessed as cell growth at 10^-5 M after 48 hrs by SRB assay; format: functional; details: CAKI-1, 48 h, read-out: Activity; in short: as §4
MOLT-4 = assay: Cytotoxicity against human MOLT4 cells assessed as cell growth at 10^-5 M after 48 hrs by SRB assay; format: functional; details: MOLT-4, 48 h, read-out: Activity; in short: as §1
Mycobacterium [13] = assay: Antibacterial activity against Mycobacterium luteum assessed as zone of inhibition at 0.5 mg/mL after 24 hrs by stiff-plate agar-diffusion method; format: functional; details: read-out: DIZ
Staphylococcus aureus [14] = assay: Antibacterial activity against Staphylococcus aureus assessed as zone of inhibition at 0.5 mg/mL after 24 hrs by stiff-plate agar-diffusion method; format: functional; details: read-out: DIZ
Yamadazyma tenuis [15] = assay: Antifungal activity against Candida tenuis assessed as zone of inhibition at 0.1 mg/mL after 48 to 72 hrs by stiff-plate agar-diffusion method; format: functional; details: read-out: DIZ
Yamadazyma tenuis [16] = assay: Antifungal activity against Candida tenuis assessed as zone of inhibition at 0.5 mg/mL after 48 to 72 hrs by stiff-plate agar-diffusion method; format: functional; details: read-out: DIZ
Mycobacterium [17] = assay: Antibacterial activity against Mycobacterium luteum assessed as zone of inhibition at 0.1 mg/mL after 24 hrs by stiff-plate agar-diffusion method; format: functional; details: read-out: DIZ
Escherichia coli [18] = assay: Antibacterial activity against Escherichia coli assessed as zone of inhibition at 0.5 mg/mL after 24 hrs by stiff-plate agar-diffusion method; format: functional; details: read-out: DIZ
Aspergillus niger [19] = assay: Antifungal activity against Aspergillus niger assessed as zone of inhibition at 0.1 mg/mL after 48 to 72 hrs by stiff-plate agar-diffusion method; format: functional; details: read-out: DIZ
Aspergillus niger [20] = assay: Antifungal activity against Aspergillus niger assessed as zone of inhibition at 0.5 mg/mL after 48 to 72 hrs by stiff-plate agar-diffusion method; format: functional; details: read-out: DIZ
Staphylococcus aureus [21] = assay: Antibacterial activity against Staphylococcus aureus assessed as zone of inhibition at 0.1 mg/mL after 24 hrs by stiff-plate agar-diffusion method; format: functional; details: read-out: DIZ
Escherichia coli [22] = assay: Antibacterial activity against Escherichia coli assessed as zone of inhibition at 0.1 mg/mL after 24 hrs by stiff-plate agar-diffusion method; format: functional; details: read-out: DIZ
[23] = in the assay text read “after 16 to 18 hrs” for “after 10 mins”

Cc1ccc(-c2nn3c(SCC(=O)O)nc4ccccc4c3nc2=O)cc1
growth at 10 µM (SNB-75): 74.2%
Activity (Escherichia coli [1]): inactive
Activity (Aspergillus niger [2]): inactive
growth at 10 µM (UO-31): 85.3%
Activity (Mycobacterium [3]): inactive
growth at 10 µM (EKVX): 95%
growth at 10 µM (SK-MEL-5): 96%
Activity (Yamadazyma tenuis [4]): inactive
growth at 10 µM (SF-295): 84.3%
Activity [5]: 0%
growth at 10 µM (CCRF-CEM): 95.6%
Activity [6]: inactive
growth at 10 µM (UACC-257): 95.1%
Activity [7]: 91.7%
growth at 10 µM (SK-OV-3): 89.9%
Activity [8, 23]: 0%
Activity [9]: 20%
growth at 10 µM (SR): 68%
growth at 10 µM (K562): 94.5%
Activity [10, 23]: 255.3%
growth at 10 µM (A549): 96.5%
Activity (Staphylococcus aureus [11]): inactive
growth at 10 µM (PC-3): 86.5%
Activity [12, 23]: 93.3%
growth at 10 µM (CAKI-1): 82.8%
growth at 10 µM (MOLT-4): 84.9%

COc1ccc(-c2nn3c(SCC(=O)Nc4ccc(C56CC7CC(CC(C7)C5)C6)cc4)nc4ccccc4c3nc2=O)cc1
zone of inhibition at 500 µg/mL (Mycobacterium [13]): 0 mm
Activity [5]: 59.57%
zone of inhibition at 500 µg/mL (Staphylococcus aureus [14]): 0 mm
zone of inhibition at 100 µg/mL (Yamadazyma tenuis [15]): 0 mm
Activity [7]: 76.6%
Activity [8]: 76.92%
Activity [9]: 59.57%
zone of inhibition at 500 µg/mL (Yamadazyma tenuis [16]): 0 mm
zone of inhibition at 100 µg/mL (Mycobacterium [17]): 0 mm
Activity [10]: 34.62%
zone of inhibition at 500 µg/mL (Escherichia coli [18]): 0 mm
Activity [12]: 48.72%
zone of inhibition at 100 µg/mL (Aspergillus niger [19]): 0 mm
zone of inhibition at 500 µg/mL (Aspergillus niger [20]): 0 mm
zone of inhibition at 100 µg/mL (Staphylococcus aureus [21]): 7 mm
zone of inhibition at 100 µg/mL (Escherichia coli [22]): 0 mm
